Laboratory results published in ChEMBL document CHEMBL1667724, “Landomycins P-W, cytotoxic angucyclines from Streptomyces cyanogenus S-136” (J Nat Prod, 2011).

Tests used:
MCF7 = assay: Cytotoxicity against ER-positive human MCF7 cells after 24 hrs by trypan blue staining; type: functional, cell-based
How it was run: (§1)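 Cells grown in DMEM; 50 × 10^3 cells per well seeded and left to attach overnight, then medium replaced with fresh medium containing a range of compound concentrations for 24 hours at 37 °C. Adherent plus floating cells pooled, resuspended in PBS, and stained with 0.4% trypan blue for 3 min. Live and dead cells counted on a hemocytometer. IC50 taken from dose-response curves as the mean of three experiments. Ethanol served as positive control and untreated medium as negative control.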

[1] = Cytotoxicity against ER-refractory human MDA231 cells after 24 hrs by trypan blue staining; type: functional, cell-based; settings: MDA-MB-231, 24 h; how it was run: as §1
[2] = Homo sapiens, MCF7, 24 h, read-out: IC50

| Structure (SMILES) | IC50 (MCF7; [2]) [nM] | IC50 [1] [nM] | IC50 (MCF7; mcf7) |
| --- | --- | --- | --- |
| Cc1cc(O)c2c3c(ccc2c1)C(=O)c1c(O)ccc(O)c1C3=O [ANHYDROLANDOMYCINONE] | 1800 | 2000 | – |
| Cc1cc(O)c2c(c1)C[C@@H](O)C1=C2C(=O)c2c(O)ccc(O[C@H]3C[C@@H](O)[C@H](O[C@H]4C[C@@H](O[C@H]5CC[C@H](O[C@H]6C[C@@H](O)[C@H](O[C@H]7C[C@@H](O[C@H]8CC[C@H](O)[C@H](C)O8)[C@H](O)[C@@H](C)O7)[C@@H](C)O6)[C@H](C)O5)[C@H](O)[C@@H](C)O4)[C@@H](C)O3)c2C1=O [LANDOMYCIN A] | 2500 | 1400 | – |
| Cc1cc(O)c2c(c1)C[C@@H](O)C1=C2C(=O)c2c(O)ccc(O[C@H]3C[C@@H](O)[C@H](O[C@H]4C[C@@H](O[C@H]5CC[C@H](O[C@H]6C[C@@H](O)[C@H](O[C@H]7C[C@@H](O)[C@H](O)[C@@H](C)O7)[C@@H](C)O6)[C@H](C)O5)[C@H](O)[C@@H](C)O4)[C@@H](C)O3)c2C1=O [LANDOMYCIN B] | 4250 | 1800 | – |
| Cc1cc(O)c2c(c1)C[C@@H](O)C1=C2C(=O)c2c(O)ccc(O[C@H]3C[C@@H](O)[C@H](O[C@H]4C[C@@H](O)[C@H](O)[C@@H](C)O4)[C@@H](C)O3)c2C1=O [LANDOMYCIN D] | 7600 | 1750 | – |
| Cc1cc(O)c2c(c1)C[C@@H](O)C1=C2C(=O)c2cccc(O[C@H]3C[C@@H](O)[C@H](O[C@H]4C[C@@H](O)[C@H](O)[C@@H](C)O4)[C@@H](C)O3)c2C1=O [LANDOMYCIN F] | – | 1800 | Not Active |
| Cc1cc(O)c2c3c(ccc2c1)C(=O)c1c(O[C@H]2C[C@@H](O)[C@H](O[C@H]4C[C@@H](O[C@H]5CC[C@H](O[C@H]6C[C@@H](O)[C@H](O[C@H]7C[C@@H](O)[C@H](O)[C@@H](C)O7)[C@@H](C)O6)[C@H](C)O5)[C@H](O)[C@@H](C)O4)[C@@H](C)O2)cccc1C3=O [LANDOMYCIN M] | 7100 | 1900 | – |
| Cc1cc(O)c2c3c(ccc2c1)C(=O)c1c(O[C@H]2C[C@@H](O)[C@H](O[C@H]4C[C@@H](O)[C@H](O)[C@@H](C)O4)[C@@H](C)O2)cccc1C3=O [LANDOMYCIN O] | – | 3550 | Not Active |
| Cc1cc(O)c2c3c(ccc2c1)C(=O)c1c(O[C@H]2C[C@@H](O)[C@H](O[C@H]4C[C@@H](O[C@H]5CC[C@H](O)[C@H](C)O5)[C@H](O)[C@@H](C)O4)[C@@H](C)O2)cccc1C3=O [LANDOMYCIN P] | – | 3550 | Not Active |
| Cc1cc(O)c2c3c(ccc2c1)C(=O)c1c(O[C@H]2C[C@@H](O)[C@H](O[C@H]4C[C@@H](O[C@H]5CC[C@H](O)[C@H](C)O5)[C@H](O)[C@@H](C)O4)[C@@H](C)O2)ccc(O)c1C3=O [LANDOMYCIN Q] | – | 3850 | Not Active |
| Cc1cc(O)c2c3c(ccc2c1)C(=O)c1c(O[C@H]2C[C@@H](O)[C@H](O[C@H]4C[C@@H](O)[C@H](O)[C@@H](C)O4)[C@@H](C)O2)ccc(O)c1C3=O [LANDOMYCIN R] | – | 1700 | Not Active |
| Cc1cc(O)c2c(c1)C[C@@H](O)C1=C2C(=O)c2cccc(O[C@H]3C[C@@H](O)[C@H](O[C@H]4C[C@@H](O[C@H]5CC[C@H](O[C@H]6C[C@@H](O)[C@H](O[C@H]7C[C@@H](O[C@H]8CC[C@H](O)[C@H](C)O8)[C@H](O)[C@@H](C)O7)[C@@H](C)O6)[C@H](C)O5)[C@H](O)[C@@H](C)O4)[C@@H](C)O3)c2C1=O [LANDOMYCIN S] | 6700 | 1500 | – |
| Cc1cc(O)c2c3c(ccc2c1)C(=O)c1c(O[C@H]2C[C@@H](O)[C@H](O[C@H]4C[C@@H](O[C@H]5CC[C@H](O[C@H]6C[C@@H](O)[C@H](O[C@H]7C[C@@H](O[C@H]8CC[C@H](O)[C@H](C)O8)[C@H](O)[C@@H](C)O7)[C@@H](C)O6)[C@H](C)O5)[C@H](O)[C@@H](C)O4)[C@@H](C)O2)cccc1C3=O [LANDOMYCIN T] | – | 1850 | Not Active |
| Cc1cc(O)c2c3c(ccc2c1)C(=O)c1c(O[C@H]2C[C@@H](O)[C@H](O[C@H]4C[C@@H](O[C@H]5CC[C@H](O[C@H]6C[C@@H](O)[C@H](O[C@H]7C[C@@H](O[C@H]8CC[C@H](O)[C@H](C)O8)[C@H](O)[C@@H](C)O7)[C@@H](C)O6)[C@H](C)O5)[C@H](O)[C@@H](C)O4)[C@@H](C)O2)ccc(O)c1C3=O [LANDOMYCIN U] | 2100 | 7300 | – |
| Cc1cc(O)c2c(c1)C[C@@H](O)C1=C2C(=O)c2cccc(O[C@H]3C[C@@H](O)[C@H](O[C@H]4C[C@@H](O[C@H]5CC[C@H](O[C@H]6C[C@@H](O)[C@H](O[C@H]7C[C@@H](O)[C@H](O)[C@@H](C)O7)[C@@H](C)O6)[C@H](C)O5)[C@H](O)[C@@H](C)O4)[C@@H](C)O3)c2C1=O [LANDOMYCIN V] | 6100 | 1500 | – |
| Cc1cc(O)c2c3c(ccc2c1)C(=O)c1c(O[C@H]2C[C@@H](O)[C@H](O[C@H]4C[C@@H](O[C@H]5CC[C@H](O[C@H]6C[C@@H](O)[C@H](O[C@H]7C[C@@H](O)[C@H](O)[C@@H](C)O7)[C@@H](C)O6)[C@H](C)O5)[C@H](O)[C@@H](C)O4)[C@@H](C)O2)ccc(O)c1C3=O [LANDOMYCIN W] | 6900 | 2650 | – |
| Cc1cc(O)c2c(c1)C[C@@H](O)C1=C2C(=O)c2c(O)ccc(O)c2C1=O [LANDOMYCINONE] | 2100 | 1400 | – |
| C[C@]1(O)CC(=O)c2c(ccc3c2C(=O)c2cccc(O)c2C3=O)C1 [TETRANGOMYCIN] | – | 1550 | Not Active |
| Cc1cc(O)c2c3c(ccc2c1)C(=O)c1c(O)cccc1C3=O [TETRANGULOL] | – | 1500 | Not Active |
